The source of these data is PMC12272725 (Chemical Science, 2025).

Holding throughout (type): cell-based, human
The test system of assay [1] is A549 cells. In a few lines: (§1)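 Human cells (A549 lung cancer, RPE-1 non-cancerous epithelial) were incubated with test compound for 4 h, the medium was replaced, and the cells were either irradiated or kept dark, then incubated a further 48 h. Viability was read by resazurin. Irradiation was 510 nm for 10 min (non-extended BODIPYs) or 645 nm (extended BODIPYs). IC50 was found dark and irradiated. […]. PPIX was the positive control.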

Assay [2] deals with A549 cells. Kind of assay: Intracellular total ROS generation, DCFH trap, A549 cells. Conditions: A549, 5 μM, 645 nm for 1 h. In a few lines: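 A549 cells were loaded with the total-ROS trap dichlorodihydrofluorescein (DCFH) and test compound, then irradiated at 645 nm for 1 h at 37 °C. The trap's fluorescence gave intracellular ROS generation. DCFH alone was the control.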
For the next assay, the system named is RPE-1 cells. The essentials: as §1
Setting [3] is: read-out: IC50 upon 645 nm irradiation, 645 nm for 1 h (9.00 J/cm2).

Where two headings read alike, the source gives them in different places.

Consider `C=CC1=C(C)c2cc3[nH]c(cc4nc(cc5[nH]c(cc1n2)c(C)c5CCC(=O)O)C(CCC(=O)O)=C4C)c(C)c3C=C` [PPIX], for which the Phototoxicity index is on record as 220 ± 30 in the assay on A549 cells [1] (510 nm for 10 min), 111 ± 4 in the assay with A549 cells [1] (645 nm for 1 h), 350 ± 120 with RPE-1 cells (510 nm for 10 min) and 360 ± 160 with RPE-1 cells (645 nm for 1 h). Also, the IC50 was 0.9 ± 0.03 µM in the assay with A549 cells [1] (setting [3]); above 100 µM in the assay with RPE-1 cells (read-out: IC50 in the dark, dark, Table 3 (645 nm series)); 0.3 ± 0.1 µM with RPE-1 cells (read-out: IC50 upon 510 nm irradiation, 510 nm for 10 min (2.44 J/cm2)); 0.3 ± 0.1 µM in the assay with RPE-1 cells (setting [3]). For the same compound, the “Intracellular ROS generation” value with A549 cells [2] is reported as “elevated above control”.
